Source: PubChem BioAssay (Johns Hopkins Ion Channel Center)
hERG rescue = hERG (human) protection from proarrhythmic block; Q12809; CHO-hERG, FluxOR thallium flux, dofetilide IC70 present; activation (rescue from dofetilide block), less the hit threshold, % at 10 µM; hit rate 0.51% among 310,000; AID 1511;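 active = activation above the mean of controls blocked by dofetilide plus 5 SD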;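 note: thallium influx through hERG after potassium depolarization seen as dye fluorescence rise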
KCNK9 inh = human KCNK9 channel inhibition | HEK293 KCNK9, FluxOR thallium flux fluorescence; hits give low values | AID 488922 | Q9NPC2 | hit rate 1.2% among 310,000 | B-score at 10 µM;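 active = ratio B-score over 3 SD below the library mean, with starting fluorescence within 5 SD of its mean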;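 note: negative B-score means less thallium flux so channel inhibition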
Target sequence (Q9NPC2 whole entry, looked up): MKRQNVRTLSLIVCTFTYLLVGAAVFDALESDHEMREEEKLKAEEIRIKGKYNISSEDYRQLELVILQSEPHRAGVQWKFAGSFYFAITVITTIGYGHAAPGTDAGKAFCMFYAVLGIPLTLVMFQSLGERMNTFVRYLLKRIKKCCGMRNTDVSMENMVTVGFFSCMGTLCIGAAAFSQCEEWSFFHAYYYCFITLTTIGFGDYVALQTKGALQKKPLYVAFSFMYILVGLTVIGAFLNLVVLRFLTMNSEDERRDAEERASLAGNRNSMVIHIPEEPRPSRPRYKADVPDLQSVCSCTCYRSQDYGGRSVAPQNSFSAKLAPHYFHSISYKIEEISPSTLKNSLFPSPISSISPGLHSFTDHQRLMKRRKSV
KCNQ1 pot = human KCNQ1 channel potentiation or activation; P51787; B-score at 10 µM; hit rate 0.35% among 310,000; CHO-K1 KCNQ1, thallium flux FluxOR fluorescence; hits give high values;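 active = fluorescence ratio B-score, a plate-corrected score, at least three library SD, with initial intensity B-score within 5 SD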
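System: CHO-K1 cells stably expressing KCNQ1 / Medium: assay buffer for compound exposure, DMSO matched across wells / Reagent: thallium- and potassium-containing depolarizing buffer / Compound: one concentration, matched DMSO / Incubation: 20 min compound pretreatment at room temperature / Measured by: kinetic FluxOR fluorescence, 10 s baseline plus 110 s post-stimulus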
KCNQ1 block = human KCNQ1 channel inhibition. B-score at 10 µM. AID 2642. hit rate 1.3% among 310,000. CHO-K1 KCNQ1, FluxOR thallium flux fluorescence; hits give high values;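 active = compounds whose thallium flux B-score, printed positive for inhibition, exceeds three library SD while starting fluorescence stays within three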;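 note: channel opened by potassium depolarization with thallium stimulus after 20 min compound exposure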
KCNK3 block = human KCNK3 channel inhibition, primary screen; AID 602410; B-score at 10 µM; hit rate 0.84% among 340,000; O14649; CHO-KCNK3 thallium flux, FluxOR fluorescence; hits give low values;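 active = B-score under library mean minus 4 SD, starting fluorescence ratio at most library mean plus 5 SD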;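 note: more negative B-score means stronger inhibition of thallium flux through KCNK3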
KCNK3 confirm = confirmation of human KCNK3 two-pore domain potassium channel inhibitors; AID 651638; hit rate 99% among 2,400; shares compounds with KCNK3 block; CHO-KCNK3 thallium flux, FluxOR fluorescence; 0% buffer, 100% carvedilol maximal block; ratio percent of control, % at 10 µM;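 active = ratio percent of control, averaged over triplicates, above buffer control mean plus 5 SD, cut at about 64% in these data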;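 note: ratio is the fluorescence rise from min to max over baseline after thallium stimulus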
KCNK3 noninduced = counter-screen for KCNK3 inhibitors: effect in non-induced cells; non-induced KCNK3 parental cells, FluxOR thallium flux; hits give low values; shares compounds with KCNK3 block; thallium flux ratio (lower = more inhibition) at 10 µM; hit rate 40% among 2,400;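 active = thallium flux ratio, averaged over three wells, more than 5 SD below the buffer control mean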;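 note: host cells are CHO cells without KCNK3 induction; ratio is peak minus trough fluorescence over baseline then normalized to buffer controls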
* marks the source's active call; other numbers are inactive results; i = inactive; . = no result given. In the library only some 3.1% were active in any assay of this set; here they are far more common.

SMILES | hERG rescue | KCNK9 inh | KCNQ1 pot | KCNQ1 block | KCNK3 block | KCNK3 confirm | KCNK3 noninduced
CC(=O)N1c2ccc(S(=O)(=O)N3CCC(C(=O)N4CCN(c5cc(Cl)ccc5C)CC4)CC3)cc2CC1C (stereo not given) | -6 | i | i | 6* | -9.5* | 108* | i
CC(Cl)C(=O)NN=C(c1ccccc1)c1ccccc1 (stereo not given) | -13 | i | i | i | -8.9* | 94* | i
O=C1CC(=O)N(CCNc2ncc(C(F)(F)F)cc2Cl)C(=O)N1 | -6 | i | i | i | i | . | .
COc1ccc2nc(NNC(=O)c3cc(=O)c4ccccc4o3)sc2c1 | -6 | i | i | i | i | . | .
O=C(COC(=O)/C=C/c1cccc(Br)c1)NC1CCCCCC1 | . | . | . | . | i | . | .
Cc1ccc(S(=O)(=O)c2nc(-c3ccccc3)oc2NCc2cccnc2)cc1 | -10 | i | i | i | i | . | .
CCOC(=O)C(=N/O)/C(C)=N/NC(=O)C(=O)Nc1ccc(Cl)cc1 | -31 | i | i | 9* | -11* | 120* | i
CC1CCCN(S(=O)(=O)c2ccc([N+](=O)[O-])cc2)C1 (stereo not given) | -4 | i | i | i | i | . | .
COc1ccc(N2CCOCC2)c(NC(=O)c2cccc3ccccc23)c1 | -7 | i | i | i | -9.5* | 108* | i
CC(C)OCCCNC(=O)c1cn(C)c2ccc(S(=O)(=O)N(C)C3CCCCC3)cc2c1=O | -10 | i | i | i | -9.1* | 90* | 0.14*
CCOC(=O)c1sc2nc(C)nc(N3CCCCC3C)c2c1C (stereo not given) | -11 | i | i | i | -8.8* | 90* | 0.15*
CCCC(=O)NC1CCCc2c1cnn2-c1ccc(C)c(C)c1 (stereo not given) | -9 | i | i | i | i | . | .
CCC(C)(C)n1nnnc1CN1CCN(C(c2ccccc2)c2ccccc2)CC1 | -15 | i | i | i | -13* | 141* | 0.13*
CC1CCCN(C(=O)COC(=O)CNC(=O)c2sc3ccccc3c2Cl)C1 (stereo not given) | . | . | . | . | i | . | .
O=C(CSc1ccc(Cl)cc1)N1CCC(c2nc3ccccc3s2)CC1 | -14 | i | i | i | -8.8* | 127* | 0.16*
COc1ccc(CNS(=O)(=O)c2ccc(F)c(C(=O)Nc3ccccc3OC)c2)cc1 | -3 | i | i | i | i | . | .
c1ccc(-c2ccc(OCCOCCn3cncn3)cc2)cc1 | -4 | i | i | i | i | . | .
CCc1cc(C(=O)OC)c(NC(=O)CN2CCN(C(=O)C3CCCO3)CC2)s1 (stereo not given) | -5 | i | i | i | i | . | .
COc1nc2ccccc2nc1N1CCN(c2ccc(F)cc2)CC1 | -1 | i | i | i | -9.8* | 113* | i
COc1cc(CNc2ncnc3c2[nH]c2ccc(C)cc23)cc(OC)c1 | -13 | i | i | i | i | . | .
NC(=O)CSc1nc2cc(Cl)ccc2c(=O)n1C1CCCCC1 | -3 | i | i | i | -10* | 95* | i
N#Cc1cn(CCCOc2ccccc2)c2ccccc12 | -7 | i | i | i | -9.5* | 115* | 0.14*
CC1CCCC(C)N1C(=O)COC(=O)CNC(=O)c1ccc(Cl)cc1Cl (stereo not given) | -11 | i | i | i | i | . | .
Oc1ccccc1Nc1nc(NCc2ccccc2)c2ccccc2n1 | -15 | i | i | i | -12* | 137* | i
CN(C)c1oc(-c2ccccc2Cl)nc1S(=O)(=O)c1ccccc1 | -8 | i | i | i | -9.3* | 108* | i
O=C(CN1CCCN(S(=O)(=O)c2ccc(F)cc2)CC1)Nc1cccc(F)c1 | -7 | -6.7* | i | i | -12* | 92* | i
COc1cccc(CN(C)C(=O)c2ccccc2Sc2ccccc2C#N)c1OC | -14 | i | i | i | -8.7* | 98* | i
CCc1nnc(NC(=O)CCC2CCCCC2)s1 | -3 | i | i | i | i | . | .
